Source: PubChem (several laboratories)
Wee1 stabilizer: inhibitors of human Wee1 degradation; HeLa Luc-Wee1K328M stability, luciferase luminescence; 100% = proteasome inhibitor MG132 effect; P30291; reporter increase, % at 5 µM; 1.2% of 220,000 active; AID 1321;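 active = activation above the mean of all tested compounds plus 3 SD, set per screening run, cut at about 8.8% in these data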;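 note: cells exposed to compound for 20 h before luminescence read; 0% = DMSO alone and 100% = MG132 at 30 µM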
Target sequence (P30291 whole entry K328M): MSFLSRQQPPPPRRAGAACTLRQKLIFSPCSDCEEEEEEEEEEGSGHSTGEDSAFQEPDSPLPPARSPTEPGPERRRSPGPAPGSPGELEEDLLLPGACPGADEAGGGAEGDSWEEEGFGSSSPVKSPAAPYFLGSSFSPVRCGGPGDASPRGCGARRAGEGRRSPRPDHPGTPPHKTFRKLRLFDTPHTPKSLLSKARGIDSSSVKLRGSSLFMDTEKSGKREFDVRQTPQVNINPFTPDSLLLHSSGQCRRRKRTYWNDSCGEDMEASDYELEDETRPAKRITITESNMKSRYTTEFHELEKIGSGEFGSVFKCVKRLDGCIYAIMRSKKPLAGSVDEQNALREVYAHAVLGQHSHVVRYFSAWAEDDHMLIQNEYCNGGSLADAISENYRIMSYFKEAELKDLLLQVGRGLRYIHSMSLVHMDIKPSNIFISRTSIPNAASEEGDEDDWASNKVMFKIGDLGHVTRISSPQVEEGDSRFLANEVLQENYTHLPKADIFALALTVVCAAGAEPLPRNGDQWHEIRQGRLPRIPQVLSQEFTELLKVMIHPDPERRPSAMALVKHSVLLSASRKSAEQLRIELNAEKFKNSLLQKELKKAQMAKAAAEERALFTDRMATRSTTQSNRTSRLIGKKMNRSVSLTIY
Rad51 HR inh: Rad51 (human) homologous recombination inhibition; Q06609; hRad51 DNA strand exchange, fluorescence dequenching; inhibition, % at 10 µM; 0.085% of 200,000 active; AID 1385;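 active = inhibition above 40% at the single screening dose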;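 note: 0% = DMSO control wells and 100% = blanks with heterologous ssDNA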
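Material: human Rad51–ssDNA filaments; Probe or stimulus: labelled 47-mer dsDNA for strand exchange; Doses: single 10 µM dose; Incubation: 37 °C 15-min filament assembly, 30-min compound preincubation, 15-min exchange; Technique: FRET fluorescence dequenching, excitation 485 nm, emission 520 nm; Measure: Fluorescence-based percent inhibition, control- and blank-normalised; Benchmarks: plate control and blank wells.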
L major viab: inhibitors of Leishmania major promastigote growth; Leishmania major promastigotes, resazurin fluorescence viability; inhibition, % at 10 µM; 9% of 200,000 active;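 note: promastigotes grown with compound for 44 hours at 28 °C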
PKD1 inh: inhibitors of human PKD1 kinase | PKD1 kinase fluorescence polarization assay | inhibition, % (no concentration beside the values) | 0.056% of 200,000 active | AID 797
CHOP inhibitor: inhibitors of CHOP induction in ER stress response; 3.8% of 220,000 active; CHO-K1 CHOP-promoter luciferase, tunicamycin-induced, 15-18 h; inhibition, % at 10 µM;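 active = compounds that reduced the stress-induced luciferase reporter signal by more than about 70% of percent inhibition, limit read from the data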;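 note: 0% = tunicamycin plus vehicle and 100% = wells without tunicamycin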
Arbovirus anti: blocks arbovirus infection; arbovirus infection cell-based antiviral screen; inhibition, % at 10 µM; 0.37% of 200,000 active; in the data active = inhibition above about 30%
CHOP confirm: confirmation of CHOP induction inhibitors. shares compounds with CHOP inhibitor. CHO-CHOP promoter luciferase reporter, tunicamycin-induced, luminescence. inhibition, % at 10 µM. 45% of 2,100 active. AID 504437;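 active = mean of three repeat readings of reporter signal inhibition above a set limit, cut at about 70% in these data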;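 note: 0% = tunicamycin plus vehicle and 100% = wells lacking tunicamycin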
An asterisk follows results filed as active; . = not tested or not shown. Most compounds without a hit are left out; they make up all but 12% or so of the library. Cut-off read from the data, not from the text of the source, unless noted: active = inhibition above about 50%; inactive = the rest.

SMILES	Wee1 stabilizer	Rad51 HR inh	L major viab	PKD1 inh	CHOP inhibitor	Arbovirus anti	CHOP confirm
Cc1c(Br)c([N+](=O)[O-])nn1CC(=O)Nc1ccc(C(C)C)cc1	0	-1	20	-3	96*	1	13
CCCCC1(C)OC(=O)C(=Cc2c[nH]c3ccccc23)C(=O)O1 (stereo unspecified)	-1	-12	4	-10	64	0	.
O=C(c1csc2c1CCCC2)N1CCN(c2cccc(C(F)(F)F)c2)CC1	1	0	-1	-9	4	-33	.
COc1cc(OC)cc(C(=O)N2CCC(C(=O)Nc3ccc4c(c3)OCCO4)CC2)c1	-1	8	3	-2	31	7	.
Cn1c(=O)c([N+](=O)[O-])c(Cl)c2ccccc21	0	-5	-5	2	108*	-34	141*
CCOC(=O)N1CCC(NC(=O)c2cc3cc4cc(OC)ccc4nc3o2)CC1	-1	6	32	-2	10	-2	.
Cc1cc(OC(=O)c2ccc(S(=O)(=O)N(C)C)cc2)c([N+](=O)[O-])c(=O)[nH]1	1	-5	-6	2	-4	18	.
CCc1nnc(NC(=O)[C@@H](NC(=O)c2cc(OC)cc(OC)c2)C(C)C)s1	-1	-2	2	-4	-1	-9	.
Cc1cc(C2(c3ccc(O)c(C)c3)C(=O)Nc3ccccc32)ccc1O	3	-1	93*	6	105*	-32	119*
N#Cc1cc([N+](=O)[O-])c(-n2nnc3ccccc32)c([N+](=O)[O-])c1	6	8	-3	-1	107*	6	24
C[C@@H]1CC=C[C@H]2[C@H]1C(=O)N(Cc1ccccc1)[C@H]2c1ccc2ccccc2c1Br	.	1	.	.	98*	.	59
Cc1ccc2ncnc(NCCCN3CCOCC3)c2c1	3	23	4	-1	23	11	.
CCOC(=O)/C(=N\Nc1ccccc1)P(=O)(c1ccccc1)c1ccccc1	8	0	.	.	7	.	.
COc1ccc([N+](=O)[O-])cc1NS(=O)(=O)c1ccc(Cl)c(C(=O)Nc2sc3c(c2C#N)CCCCC3)c1	-1	6	-18	-3	105*	-28	52
CCOC(=O)c1sc(NC(=O)Nc2ccccc2F)nc1C	-2	13	-10	-6	102*	6	44
COc1cccc(/C=N/NC(=O)CN2CC(c3ccccc3)CC2=O)c1OC (stereo unspecified)	-1	13	-2	0	-1	-4	.
COc1ccc(CNc2oc(-c3cccc4ccccc34)nc2C#N)cc1	-1	2	-6	0	97*	11	98*
CC12CCC(C(=O)N(CC(O)CN3CCCCCC3)C1=O)C2(C)C (stereo unspecified)	-1	.	-3	-4	-15	-7	.
CCC(C)NC(=O)CCc1nc2ccccc2n1-c1ccccc1 (stereo unspecified)	8	-10	1	-3	12	9	.
COc1ccc(NC(=O)CN2CCCC(C)C2)c([N+](=O)[O-])c1 (stereo unspecified)	0	4	1	2	101*	7	40
N.N.O=C(O)C1(C(=O)O)CCC1.[Pt+2]	.	.	.	.	-2	.	.
Cc1ccc(C)c(NC(=S)NC(NC(=O)Cc2ccccc2)C(Cl)(Cl)Cl)c1 (stereo unspecified)	2	-4	-3	-5	103*	1	25
C/C(=N\OCc1cccc(C(=O)O)c1)c1ccc(Cl)cc1	-1	2	.	.	96*	.	111*
CC(=O)Nc1ccc(S(=O)(=O)N2CCCC2C(=O)Nc2ccc3c(c2)OCCO3)cc1 (stereo unspecified)	0	-2	-6	-9	0	5	.
Cc1nc([N+](=O)[O-])c(SCC(N)=O)n1Cc1ccccc1	-2	-13	0	-7	17	-7	.
SMILES	Wee1 stabilizer	Rad51 HR inh	L major viab	PKD1 inh	CHOP inhibitor	Arbovirus anti	CHOP confirm
CCCCc1ccc(Nc2nc(CCC)cc(=O)[nH]2)cc1	1	-2	9	-4	107*	-43	98*
C/C(CC(=O)NC1CCCC1)=N\NC(=O)c1ccc([N+](=O)[O-])c(Cl)c1	-3	.	-5	-7	17	-2	.
COc1ccnc(N=CNOCc2cccc(C(F)(F)F)c2)c1C#N	-3	.	2	-10	3	-8	.
Cc1ccc(NC(c2ccccc2)c2nc3ccccc3[nH]c2=O)cc1 (stereo unspecified)	0	4	.	.	102*	.	10
CCOC(=O)c1ccc(N=c2ssnc2Cl)cc1	3	5	-9	-2	98*	8	56
CN1CCN(/N=C/c2ccc(N(c3ccccc3)c3ccccc3)cc2)CC1	2	-8	26	-6	105*	-42	-17
O=S(=O)(CCc1ccncc1)C1Cc2cccc3cccc1c23 (stereo unspecified)	-2	-3	.	.	13	.	.
CNc1ccc(Br)cc(C(=O)/C=C/c2cccc(Cl)c2Cl)c1=O	-1	-99	96*	-12	101*	-22	-100
Cc1cc(/C=N/Nc2nc(N)ncc2[N+](=O)[O-])c(C)n1-c1cccc(C(F)(F)F)c1	4	4	.	.	98*	.	96*
O=C(COc1ncnc2ccccc12)NCCC1=CCCCC1	0	0	-4	-5	-1	-4	.
CC(C)(C)OC(=O)NCCc1nnc(SCc2ccccc2Cl)o1	-1	-3	5	1	61	6	.
Cn1nc(C(=O)NCCOc2ccccc2)c2ccccc2c1=O	4	-67	-1	2	9	-1	.
Cc1nc([N+](=O)[O-])c(Br)n1Cc1ccc(Cl)c(Cl)c1	-1	-8	100*	-6	105*	-23	3
Cc1cc(C)cc(-n2c(N)c(C(=O)Nc3c(C)n(C)n(-c4ccccc4)c3=O)c3nc4ccccc4nc32)c1	-4	-12	76*	11	105*	-38	39
CC1CCN(S(=O)C23CC4CC(CC(C4)C2)C3)CC1 (stereo unspecified)	1	1	-4	1	20	3	.
CC(C)COC(=O)c1cccc2c1-c1ccccc1/C2=N\O	3	.	6	-7	101*	-32	64
CCOC(=O)c1c(CN2CCOCC2)n(-c2ccccc2)c2cc(Br)c(O)cc12	5	-9	33	-6	99*	-35	95*
Cc1cc2c([nH]c3ccccc32)c2c1OC(C)(C)C=C2	.	2	.	.	98*	.	97*
O=[N+]([O-])C(/C=C(/Cl)[N+](=O)[O-])=C(N1CCCCC1)N1CCCCC1	6	-6	.	.	4	.	.
COc1ccc(C(=O)/C=C/C(=O)N(CC(=O)NC2CCCCC2)Cc2cccs2)c(O)c1	-4	-4	31	5	108*	-34	119*
